{
  "source": "ChEMBL document CHEMBL4665656",
  "about": "“Toxicity, bioactivity, release of HS in vivo and pharmaco-kinetics of HS-donors with thiophosphamide structure” (Eur J Med Chem, 2019)",
  "key": {"[1]": {"assay": "Solubility of compound in water", "type": "physicochemical", "conditions": "buffer"}, "[2]": {"assay": "Kinetic Solubility of compound", "type": "physicochemical"}, "[3]": {"assay": "Induction of H2S generation assessed as Cmax Induction of H2S generation assessed as Cmax at 150 uM incubated at 37 degC and pH 7.4 by fluorescence spectrophotometry", "type": "functional", "procedure,_shortened": "(§1)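 Donor at 150 µM final, mixed with 200 µM sulfonyl-azide fluorescent probe in buffer/acetonitrile (1:9) at set pH. Cuvette held in a water bath at 22 °C or 37 °C, with fluorescence read three times at intervals. H2S was quantified from a Na2S standard curve (0–200 µM, probe 200 µM).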"}, "[4]": {"assay": "Induction of H2S generation assessed as Cmax Induction of H2S generation assessed as Cmax at 150 uM incubated at 37 degC and pH 8 by fluorescence spectrophotometry", "type": "functional", "procedure,_shortened": "as §1"}, "[5]": {"assay": "Induction of H2S generation assessed as Cmax at 150 uM incubated at 37 degC and pH 5 by fluorescence spectrophotometry", "type": "functional", "procedure,_shortened": "as §1"}, "[6]": {"assay": "Induction of H2S generation assessed as Cmax at 150 uM incubated at 37 degC and pH 1.2 by fluorescence spectrophotometry", "type": "functional", "procedure,_shortened": "as §1"}, "[7]": {"assay": "Induction of H2S generation assessed as Cmax at 150 uM incubated at 22 degC and pH 7.4 by fluorescence spectrophotometry", "type": "functional", "procedure,_shortened": "as §1"}, "[8]": {"assay": "Induction of H2S generation assessed as Cmax at 150 uM incubated at 22 degC and pH 8 by fluorescence spectrophotometry", "type": "functional", "procedure,_shortened": "as §1"}, "[9]": {"assay": "Induction of H2S generation assessed as Cmax at 150 uM incubated at 22 degC and pH 1.2 by fluorescence spectrophotometry", "type": "functional", "procedure,_shortened": "as §1"}, "HeLa": {"system": "HeLa", "assay": "Cytotoxicity in human HeLa cells assessed as growth inhibition incubated for 24 hrs by MTT assay", "type": "functional, cell-based", "procedure,_shortened": "(§2)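 Cells were grown in RPMI 1640 with 10% FBS at 37 °C and 10% CO2, seeded at 6×10^3 cells/well. Exposure was 24 h, with viability by MTT, in triplicate cultures. IC50 was reported as mean ± SD.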"}, "A549": {"system": "A549", "assay": "Cytotoxicity in human A549 cells assessed as growth inhibition incubated for 24 hrs by MTT assay", "type": "functional, cell-based", "conditions": "A549, 24 h", "procedure,_shortened": "as §2"}, "HepG2": {"system": "HepG2", "assay": "Cytotoxicity in human HePG2 cells assessed as growth inhibition incubated for 24 hrs by MTT assay", "type": "functional, cell-based", "conditions": "HepG2, 24 h", "procedure,_shortened": "as §2"}, "MCF7": {"system": "MCF7", "assay": "Cytotoxicity in human MCF-7 cells assessed as growth inhibition incubated for 24 hrs by MTT assay", "type": "functional, cell-based", "conditions": "MCF7, 24 h", "procedure,_shortened": "as §2"}, "HT-29": {"system": "HT-29", "assay": "Cytotoxicity in human HT-29 cells assessed as growth inhibition incubated for 24 hrs by MTT assay", "type": "functional, cell-based", "conditions": "HT-29, 24 h", "procedure,_shortened": "as §2"}, "WI-38": {"system": "WI-38", "assay": "Cytotoxicity in human W138 cells assessed as growth inhibition incubated for 24 hrs by MTT assay", "type": "cell-based", "conditions": "WI-38, 24 h", "procedure,_shortened": "as §2"}, "RAW264.7 [10]": {"system": "RAW264.7", "assay": "Anti-inflammatory activity in mouse RAW264.7 cells assessed as inhibition of LPS-induced IL-10 production at 20 uM preincubated for 4 hr followed by LPS addition and measured after 24 hrs", "type": "functional, cell-based", "procedure,_shortened": "(§3)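 RAW264.7 cells given LPS 1 µg/mL with compound for 24 h, then lysed in RIPA and centrifuged. Protein was set to 0.1 mg/mL by BCA and mouse cytokine levels measured by sandwich ELISA kit. Four parallel groups, mean ± SD.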"}, "RAW264.7 [11]": {"system": "RAW264.7", "assay": "Anti-inflammatory activity in mouse RAW264.7 cells assessed as inhibition of LPS-induced TNFalpha production at 20 uM preincubated for 4 hr followed by LPS addition and measured after 24 hrs relative to control", "type": "functional, cell-based", "procedure,_shortened": "as §3"}, "[12]": {"assay": "Cytotoxicity against mouse RAW264.7 cells assessed as cell viability at 20 to 100 microM after 24 hrs by MTT assay", "type": "cell-based", "conditions": "dose 20-100 µM, read-out: Activity", "procedure,_shortened": "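RAW264.7 macrophages in high-glucose DMEM with 10% heat-inactivated FBS, 37 °C, 5% CO2. LPS 1 µg/mL with or without compound (20 and 100 µM) for 24 h. Then MTT 4 h, formazan dissolved in DMSO, A570, expressed as % of control.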"}, "RAW264.7 [13]": {"system": "RAW264.7", "assay": "Anti-inflammatory activity in mouse RAW264.7 cells assessed as inhibition of LPS-induced NO production preincubated for 4 hr followed by LPS addition and measured after 24 hrs relative to control", "type": "functional, cell-based", "conditions": "dose 100.0 µM, time 28.0 hrs", "procedure,_shortened": "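RAW264.7 cells exposed to LPS 1 µg/mL with compound (20 and 100 µM) for 24 h. Nitrite in medium measured by Griess reagent, […], against a sodium nitrite standard curve (0–100 µM). Four parallel groups, mean ± SD.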"}, "[14]": {"assay": "Cytotoxicity against rat H9C2 cells assessed as cell viability at 100 uM measured after 24 hrs by MTT assay", "type": "cell-based", "conditions": "read-out: Activity"}, "[15]": {"assay": "Induction of H2S generation assessed as half life at 150 uM incubated at 22 degC and pH 1.2 by fluorescence spectrophotometry", "type": "functional", "procedure,_shortened": "as §1"}, "[16]": {"assay": "Induction of H2S generation assessed as half life at 150 uM incubated at 22 degC and pH 5 by fluorescence spectrophotometry", "type": "functional", "procedure,_shortened": "as §1"}, "[17]": {"assay": "Induction of H2S generation assessed as half life at 150 uM incubated at 22 degC and pH 7.4 by fluorescence spectrophotometry", "type": "functional", "procedure,_shortened": "as §1"}, "[18]": {"assay": "Induction of H2S generation assessed as half life at 150 uM incubated at 22 degC and pH 8 by fluorescence spectrophotometry", "type": "functional", "procedure,_shortened": "as §1"}, "[19]": {"assay": "Induction of H2S generation assessed as half life at 150 uM incubated at 37 degC and pH 1.2 by fluorescence spectrophotometry", "type": "functional", "procedure,_shortened": "as §1"}, "[20]": {"assay": "Induction of H2S generation assessed as half life at 150 uM incubated at 37 degC and pH 5 by fluorescence spectrophotometry", "type": "functional", "procedure,_shortened": "as §1"}, "[21]": {"assay": "Induction of H2S generation assessed as half life at 150 uM incubated at 37 degC and pH 7.4 by fluorescence spectrophotometry", "type": "functional", "procedure,_shortened": "as §1"}, "[22]": {"assay": "Induction of H2S generation assessed as half life at 150 uM incubated at 37 degC and pH 8 by fluorescence spectrophotometry", "type": "functional", "procedure,_shortened": "as §1"}},
  "note": "The source made the active and inactive calls. The calls are words filed in the database; no cut-off is given here.",
  "data": [
    {"smiles": "O=C([O-])CNP([O-])(=S)c1ccccc1.[Li+].[Li+]", "note": "(stereo not drawn)", "values": [
      {"measurement": "solubility", "setting": "[1]", "result": "Soluble"},
      {"measurement": "Kinetic_solubility", "setting": "[2]", "result": "Soluble"},
      {"measurement": "Cmax", "setting": "[3]", "result": 102, "unit": "µM"},
      {"measurement": "Cmax", "setting": "[4]", "result": 101, "unit": "µM"},
      {"measurement": "Cmax", "setting": "[5]", "result": 103, "unit": "µM"},
      {"measurement": "Cmax", "setting": "[6]", "result": 103, "unit": "µM"},
      {"measurement": "Cmax", "setting": "[7]", "result": 99.5, "unit": "µM"},
      {"measurement": "Cmax", "setting": "[8]", "result": 99.4, "unit": "µM"},
      {"measurement": "Cmax", "setting": "[9]", "result": 101, "unit": "µM"},
      {"measurement": "IC50", "setting": "HeLa", "result": 913, "unit": "µM"},
      {"measurement": "IC50", "setting": "A549", "result": 378, "unit": "µM"},
      {"measurement": "IC50", "setting": "HepG2", "result": 771, "unit": "µM"},
      {"measurement": "IC50", "setting": "MCF7", "result": 876, "unit": "µM"},
      {"measurement": "IC50", "setting": "HT-29", "result": 912, "unit": "µM"},
      {"measurement": "IC50", "setting": "WI-38", "result": 508, "unit": "µM"},
      {"measurement": "Activity", "setting": "RAW264.7 [10]", "result": "Active"},
      {"measurement": "Activity", "setting": "RAW264.7 [11]", "result": "Active"},
      {"measurement": "viability at 24 h", "setting": "[12]", "result": 70, "unit": "%"},
      {"measurement": "Activity", "setting": "RAW264.7 [13]", "result": "Dose-dependent effect"},
      {"measurement": "viability at 24 h, 100 µM", "setting": "[14]", "result": "> 90", "unit": "%"},
      {"measurement": "T1/2", "setting": "[15]", "result": 2.94, "unit": "min"},
      {"measurement": "T1/2", "setting": "[16]", "result": 3.19, "unit": "min"},
      {"measurement": "T1/2", "setting": "[17]", "result": 4.93, "unit": "min"},
      {"measurement": "T1/2", "setting": "[18]", "result": 6.44, "unit": "min"},
      {"measurement": "T1/2", "setting": "[19]", "result": 2.17, "unit": "min"},
      {"measurement": "T1/2", "setting": "[20]", "result": 2.41, "unit": "min"},
      {"measurement": "T1/2", "setting": "[21]", "result": 3.66, "unit": "min"},
      {"measurement": "T1/2", "setting": "[22]", "result": 5.57, "unit": "min"}
    ]}
  ]
}
